The values that follow come from ChEMBL document CHEMBL1131058, “Studies on quinazolines and 1,2,4-benzothiadiazine 1,1-dioxides. 8.1, 2 synthesis and pharmacological evaluation of tricyclic fused quinazolines and 1,2,4-benzothiadiazine 1,1-dioxides as potential alpha1-adrenoceptor antagonists” (J Med Chem, 1998).

SMILES strings stand for the structures. pKi: −log10 of the molar value. A value given as a limit tells only on which side of the number the result lay.

The target in test [1] is T1, Alpha-2B adrenergic receptor (Homo sapiens, UniProt P18089).
T1 sequence (P18089 whole entry): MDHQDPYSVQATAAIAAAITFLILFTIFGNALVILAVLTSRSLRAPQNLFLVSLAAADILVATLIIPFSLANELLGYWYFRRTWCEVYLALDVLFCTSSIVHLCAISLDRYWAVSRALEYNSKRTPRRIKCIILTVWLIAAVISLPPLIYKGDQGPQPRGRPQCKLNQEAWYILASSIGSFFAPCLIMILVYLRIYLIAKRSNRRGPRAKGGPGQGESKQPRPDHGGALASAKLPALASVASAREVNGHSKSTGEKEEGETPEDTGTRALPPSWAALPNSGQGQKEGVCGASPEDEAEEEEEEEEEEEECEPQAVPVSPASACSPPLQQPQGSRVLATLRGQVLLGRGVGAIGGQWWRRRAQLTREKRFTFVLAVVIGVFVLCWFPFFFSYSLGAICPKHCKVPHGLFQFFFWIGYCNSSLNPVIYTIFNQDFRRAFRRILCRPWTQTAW
The test is described as follows: Compound is evaluated for binding affinity towards Alpha-2B adrenergic receptor using [3H]yohimbine.

Test [2] concerns the target T2, Alpha-2A adrenergic receptor (Homo sapiens, UniProt P08913).
T2 sequence (P08913 whole entry): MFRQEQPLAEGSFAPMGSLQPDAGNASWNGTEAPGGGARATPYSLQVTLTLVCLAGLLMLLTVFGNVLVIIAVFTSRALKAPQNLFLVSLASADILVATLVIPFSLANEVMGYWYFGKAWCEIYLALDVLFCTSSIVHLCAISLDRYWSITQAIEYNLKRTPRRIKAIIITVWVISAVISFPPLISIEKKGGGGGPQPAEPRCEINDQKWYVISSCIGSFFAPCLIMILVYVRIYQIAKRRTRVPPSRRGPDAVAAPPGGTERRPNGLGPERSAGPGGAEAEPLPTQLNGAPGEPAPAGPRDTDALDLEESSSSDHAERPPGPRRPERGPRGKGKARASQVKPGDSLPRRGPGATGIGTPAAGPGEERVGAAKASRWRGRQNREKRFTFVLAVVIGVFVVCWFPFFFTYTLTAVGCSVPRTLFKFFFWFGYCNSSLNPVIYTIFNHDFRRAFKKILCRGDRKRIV
The test is described as follows: Compound is evaluated for binding affinity towards Alpha-2A adrenergic receptor using [3H]MK912.

Test [3] concerns the target Sodium channel alpha subunits; brain (Types I, II, III) (Rattus norvegicus, UniProt P04775+P04774+P08104). Description: Displacement of [3H]batrachotoxin from rat brain sodium channel. It counts as tissue-based. The procedure, abridged: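 Radioligand competition binding was done by an outside contract lab (Pan Lab). Inhibition constants (Ki) were derived from displacement of the stated tritiated ligand. Each compound was tested at 10 µM. Where inhibition at that concentration stayed below 50%, no Ki was reported.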

Test [4] concerns the target D(3) dopamine receptor (Homo sapiens, UniProt P35462). The test is described as follows: Compound is evaluated for binding affinity towards recombinant human Dopamine receptor D3 using [3H]spiperone in CHO cells at 10 uM. It counts as cell-based. The procedure, abridged:
(§1)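 Single-concentration screen at 10 µM in contract radioligand binding assays. Records whether inhibition of specific radioligand binding stayed below 50%.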

Test [5] addresses Histamine H1 receptor (Cavia porcellus) (UniProt P31389). The test is described as follows: Compound is evaluated for binding affinity towards Histamine H1 receptor using [3H]pyrilamine in guinea pig lung at 10 uM. It counts as tissue-based. An outline of the steps: as §1
In test [6] the target is T3, Adrenergic receptor alpha-2 (Rattus norvegicus, UniProt P22086+P19328+P22909).
T3 sequence (P22086 whole entry): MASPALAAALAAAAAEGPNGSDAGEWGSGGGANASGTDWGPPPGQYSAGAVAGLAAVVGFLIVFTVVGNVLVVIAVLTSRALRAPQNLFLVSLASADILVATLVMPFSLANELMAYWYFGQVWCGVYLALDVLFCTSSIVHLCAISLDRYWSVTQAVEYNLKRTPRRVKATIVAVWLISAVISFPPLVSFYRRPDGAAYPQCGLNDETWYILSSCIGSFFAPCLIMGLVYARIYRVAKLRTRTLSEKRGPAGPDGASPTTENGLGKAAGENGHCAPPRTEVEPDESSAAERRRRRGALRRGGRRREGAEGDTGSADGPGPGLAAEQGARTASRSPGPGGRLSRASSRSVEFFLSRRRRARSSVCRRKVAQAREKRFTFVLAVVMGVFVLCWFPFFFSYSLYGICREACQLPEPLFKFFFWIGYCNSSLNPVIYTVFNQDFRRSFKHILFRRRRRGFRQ
T3 sequence (P19328 whole entry): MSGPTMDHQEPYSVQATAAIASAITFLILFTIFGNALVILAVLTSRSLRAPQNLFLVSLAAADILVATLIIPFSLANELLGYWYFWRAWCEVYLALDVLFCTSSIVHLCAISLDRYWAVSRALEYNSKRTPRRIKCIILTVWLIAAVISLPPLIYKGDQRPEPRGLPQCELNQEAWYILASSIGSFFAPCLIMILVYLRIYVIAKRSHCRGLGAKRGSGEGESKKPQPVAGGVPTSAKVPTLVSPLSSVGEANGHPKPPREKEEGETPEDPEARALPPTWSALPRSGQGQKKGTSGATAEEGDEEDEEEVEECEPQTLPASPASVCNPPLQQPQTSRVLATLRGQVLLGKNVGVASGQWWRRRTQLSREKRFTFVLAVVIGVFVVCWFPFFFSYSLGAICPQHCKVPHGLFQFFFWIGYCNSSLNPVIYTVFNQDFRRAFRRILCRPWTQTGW
T3 sequence (P22909 whole entry): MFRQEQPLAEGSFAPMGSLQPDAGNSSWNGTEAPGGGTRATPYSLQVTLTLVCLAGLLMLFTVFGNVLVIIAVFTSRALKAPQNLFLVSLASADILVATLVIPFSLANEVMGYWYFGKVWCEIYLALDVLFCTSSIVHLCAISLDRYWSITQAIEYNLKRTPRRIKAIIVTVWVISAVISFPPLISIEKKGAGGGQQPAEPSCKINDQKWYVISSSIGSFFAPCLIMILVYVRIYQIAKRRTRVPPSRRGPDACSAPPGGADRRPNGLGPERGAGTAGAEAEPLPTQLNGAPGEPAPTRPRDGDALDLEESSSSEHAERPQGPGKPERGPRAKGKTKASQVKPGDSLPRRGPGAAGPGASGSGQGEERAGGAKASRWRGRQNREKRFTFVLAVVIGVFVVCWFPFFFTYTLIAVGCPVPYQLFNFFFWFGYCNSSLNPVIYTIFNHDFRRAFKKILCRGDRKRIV
The test is described as follows: Displacement of clonidine from Alpha-2 adrenergic receptor in rat brain cortex. It counts as tissue-based. An outline of the steps:
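α2 competition binding run in triplicate with 1 nM [³H]clonidine plus 10 mM MgCl₂ in Tris pH 7.4, 30 min at room temperature. Test compounds at 1-100 µM. Nonspecific binding defined with 10 µM clonidine. Membranes collected on GF/B filters and washed twice with cold Tris. Protein 300-400 µg per assay. Ki given as mean ± SEM of 3-6 experiments.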

Histamine H1 receptor (Cavia porcellus), sequence (P31389 whole entry): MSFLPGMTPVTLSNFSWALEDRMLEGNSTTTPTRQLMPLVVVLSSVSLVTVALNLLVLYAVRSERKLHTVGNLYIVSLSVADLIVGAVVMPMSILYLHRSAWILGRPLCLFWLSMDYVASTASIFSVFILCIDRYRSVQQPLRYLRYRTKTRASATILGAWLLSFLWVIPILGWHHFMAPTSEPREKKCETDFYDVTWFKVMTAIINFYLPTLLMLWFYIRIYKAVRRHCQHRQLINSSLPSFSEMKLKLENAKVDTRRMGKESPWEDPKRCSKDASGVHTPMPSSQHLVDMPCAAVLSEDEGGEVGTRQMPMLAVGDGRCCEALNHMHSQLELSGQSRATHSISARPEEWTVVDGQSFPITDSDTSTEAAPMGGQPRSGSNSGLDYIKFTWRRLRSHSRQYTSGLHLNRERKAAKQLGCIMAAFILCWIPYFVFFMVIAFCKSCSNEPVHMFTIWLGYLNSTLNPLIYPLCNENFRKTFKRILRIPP
D(3) dopamine receptor, sequence (P35462 whole entry): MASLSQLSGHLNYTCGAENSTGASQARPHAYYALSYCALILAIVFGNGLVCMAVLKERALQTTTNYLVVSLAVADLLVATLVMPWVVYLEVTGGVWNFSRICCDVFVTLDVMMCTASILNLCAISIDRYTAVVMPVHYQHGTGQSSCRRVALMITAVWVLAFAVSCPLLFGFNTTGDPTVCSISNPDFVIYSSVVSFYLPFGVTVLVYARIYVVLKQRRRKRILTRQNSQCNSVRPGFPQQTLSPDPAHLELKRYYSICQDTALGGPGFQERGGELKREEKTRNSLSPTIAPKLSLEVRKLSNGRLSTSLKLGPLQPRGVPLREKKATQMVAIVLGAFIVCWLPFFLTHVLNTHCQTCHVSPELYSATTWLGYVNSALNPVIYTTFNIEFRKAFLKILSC

Molecule `COc1ccccc1N1CCN(C[C@@H]2CN=C3c4ccccc4NC(=O)N32)CC1` showed a negative logarithm of the Ki (pKi) in test [1] of 5.03.
With `COc1ccccc1N1CCN(CC2CN3C(=O)Nc4ccccc4C3=N2)CC1` (stereo unspecified), the pKi was 6.60 in test [1] and 6.26 in test [2].
For the molecule `COc1ccccc1N1CCN(C[C@H]2CN=C3c4ccccc4NC(=O)N32)CC1`, the pKi in test [1] is 6.94; in test [2], 6.35.
On the same counts, the results for `COc1ccccc1N1CCN(C[C@H]2CN=C3c4ccccc4N=C(SC)N32)CC1` are 6.42 and 6.06.
Regarding `COc1ccccc1N1CCN(CC2CN=C3c4ccccc4N=C(SC)N32)CC1` (stereo unspecified), the Ki in test [3] amounted to 404 nM. In other words, the sub-micromolar range.
The molecule `COc1ccccc1N1CCN(C[C@@H]2CN=C3c4ccccc4N=C(SC)N32)CC1` had a pKi in test [2] of 5.52.
Consider `COc1ccccc1N1CCN(Cc2cnc3c4ccccc4nc(O)n23)CC1`, for which the inhibition in test [4] and in test [5] was below 50% in each case. Further, the Ki was determined as 5380 nM in test [3] and 7830 nM in test [6].
As to `Oc1nc2ccccc2c2ncc(CN3CCN(c4ccccc4Cl)CC3)n12`, the inhibition in test [4] and in test [5] was below 50% each time. The values for the Ki in test [3] and in test [6] were 2460 nM and 2720 nM, respectively.
Consider `COc1ccccc1N1CCN(Cc2cn3c(O)nc4ccccc4c3n2)CC1`, for which the inhibition in test [4] and in test [5] was below 50% throughout. For the same molecule, the Ki is 4810 nM in test [3] and 6760 nM in test [6].
